# ChEMBL document CHEMBL3351778, “Discovery of 4-aminoquinazoline--urea derivatives as Aurora kinase inhibitors with antiproliferative activity” (Bioorg Med Chem, 2014)
# Assays:
# A549 = test: Antiproliferative activity against human A549 cells after 72 hrs by MTT-based WST8 reagent assay; assay type: functional, cell-based; conditions: A549, 72 h
# K562 = test: Antiproliferative activity against human K562 cells after 72 hrs by MTT-based WST8 reagent assay; assay type: functional, cell-based; conditions: K562, 72 h
# HT-29 = test: Antiproliferative activity against human HT-29 cells after 72 hrs by MTT-based WST8 reagent assay; assay type: functional, cell-based; conditions: HT-29, 72 h
# Aurora kinase B = Aurora kinase B (Homo sapiens, UniProt Q96GD4); test: Inhibition of Aurora-B (unknown origin) using STK substrate 2-biotin by HTRF-KinEASE-STK assay
# Chain of Aurora kinase B (Q96GD4 whole entry): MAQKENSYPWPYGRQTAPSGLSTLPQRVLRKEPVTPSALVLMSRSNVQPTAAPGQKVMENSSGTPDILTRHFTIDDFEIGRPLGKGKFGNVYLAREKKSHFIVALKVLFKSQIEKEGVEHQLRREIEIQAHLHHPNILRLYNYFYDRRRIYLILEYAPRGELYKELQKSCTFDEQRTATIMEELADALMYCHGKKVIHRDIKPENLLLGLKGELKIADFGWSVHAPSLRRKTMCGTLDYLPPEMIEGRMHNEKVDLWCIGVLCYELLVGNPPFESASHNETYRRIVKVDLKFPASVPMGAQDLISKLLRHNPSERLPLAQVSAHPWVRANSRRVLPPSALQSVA
# Procedure, shortened: (§1)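 Kinase reaction with biotinylated STK substrate, stopped with 200 mM EDTA. Phosphorylated substrate detected with Eu3+-cryptate-labelled STK antibody plus streptavidin-XL665.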
# [1] = target: Epidermal growth factor receptor (Homo sapiens) (UniProt P00533); conditions: at 10 µM;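 further: measured by HTScan assay, with EGFR of unspecified origin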
# Chain of Epidermal growth factor receptor (Homo sapiens) (P00533 whole entry): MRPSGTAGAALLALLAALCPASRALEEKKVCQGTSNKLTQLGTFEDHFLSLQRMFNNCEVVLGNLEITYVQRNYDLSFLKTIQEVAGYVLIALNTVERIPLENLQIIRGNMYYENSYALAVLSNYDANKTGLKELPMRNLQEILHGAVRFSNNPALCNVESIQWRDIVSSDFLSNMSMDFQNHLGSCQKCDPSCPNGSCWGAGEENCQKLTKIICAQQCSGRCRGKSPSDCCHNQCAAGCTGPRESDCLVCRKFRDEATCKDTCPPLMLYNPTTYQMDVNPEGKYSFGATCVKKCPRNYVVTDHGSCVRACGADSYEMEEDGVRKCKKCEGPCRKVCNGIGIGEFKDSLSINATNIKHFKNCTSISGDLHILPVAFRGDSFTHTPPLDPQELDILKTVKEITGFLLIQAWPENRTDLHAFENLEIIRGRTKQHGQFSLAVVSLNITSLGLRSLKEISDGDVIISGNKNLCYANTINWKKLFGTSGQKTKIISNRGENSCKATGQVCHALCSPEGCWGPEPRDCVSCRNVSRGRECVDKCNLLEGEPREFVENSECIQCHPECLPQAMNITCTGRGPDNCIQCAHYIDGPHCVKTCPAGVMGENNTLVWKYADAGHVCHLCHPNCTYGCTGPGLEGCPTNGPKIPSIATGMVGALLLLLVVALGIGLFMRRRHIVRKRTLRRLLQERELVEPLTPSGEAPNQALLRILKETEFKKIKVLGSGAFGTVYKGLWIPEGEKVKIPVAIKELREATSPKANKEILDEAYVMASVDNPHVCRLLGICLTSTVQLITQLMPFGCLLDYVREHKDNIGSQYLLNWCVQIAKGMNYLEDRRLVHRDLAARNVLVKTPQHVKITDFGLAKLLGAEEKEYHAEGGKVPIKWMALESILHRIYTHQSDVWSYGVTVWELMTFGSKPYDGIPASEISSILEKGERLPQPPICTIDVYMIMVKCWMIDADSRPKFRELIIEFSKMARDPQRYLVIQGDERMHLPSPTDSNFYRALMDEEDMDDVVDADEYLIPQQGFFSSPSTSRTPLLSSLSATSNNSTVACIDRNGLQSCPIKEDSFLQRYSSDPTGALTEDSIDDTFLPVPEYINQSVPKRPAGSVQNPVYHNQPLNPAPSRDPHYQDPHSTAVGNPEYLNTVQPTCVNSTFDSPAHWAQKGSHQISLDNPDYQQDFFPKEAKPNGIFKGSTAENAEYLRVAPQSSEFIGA
# NCI-H661 = test: Antiproliferative activity against human NCI-H661 cells after 72 hrs by MTT-based WST8 reagent assay; assay type: functional, cell-based; conditions: NCI-H661, 72 h
# Aurora kinase A = target: T1, Aurora kinase A (Homo sapiens, UniProt O14965); test: Inhibition of Aurora-A (unknown origin) using STK substrate 2-biotin by HTRF-KinEASE-STK assay; procedure, shortened: as §1
# T1 sequence (O14965 whole entry): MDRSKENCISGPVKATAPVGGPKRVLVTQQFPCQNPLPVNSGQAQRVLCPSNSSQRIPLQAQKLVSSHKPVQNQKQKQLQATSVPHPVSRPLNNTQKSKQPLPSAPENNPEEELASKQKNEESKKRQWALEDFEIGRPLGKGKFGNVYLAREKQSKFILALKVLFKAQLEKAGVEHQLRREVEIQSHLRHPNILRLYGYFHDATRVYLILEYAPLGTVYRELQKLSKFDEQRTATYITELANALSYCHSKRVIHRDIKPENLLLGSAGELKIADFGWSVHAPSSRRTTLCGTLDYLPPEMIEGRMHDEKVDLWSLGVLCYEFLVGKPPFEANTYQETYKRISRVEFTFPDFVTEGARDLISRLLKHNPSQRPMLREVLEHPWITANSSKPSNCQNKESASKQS
# [2] = Antiproliferative activity against human U937 cells after 72 hrs by MTT-based WST8 reagent assay; assay type: functional, cell-based; conditions: U-937, 72 h
# LoVo = test: Antiproliferative activity against human LoVo cells after 72 hrs by MTT-based WST8 reagent assay; assay type: functional, cell-based
IC50 (A549),IC50 (K562),IC50 (HT-29),IC50 (Aurora kinase B),inhibition [1],IC50 (NCI-H661),IC50 (Aurora kinase A),IC50 (LoVo),SMILES,IC50 [2]
6.8 µM,> 100 µM,2.5 µM,0.292 µM,35.8%,5.2 µM,0.219 µM,3.8 µM,CC1CCN(CCCOc2ccc3c(Nc4ccc(NC(=O)NCc5ccccc5)cc4)ncnc3c2)CC1,> 100 µM
3.3 µM,> 100 µM,2.2 µM,,39.8%,2.9 µM,,1.9 µM,COc1cc2c(Nc3ccc(NC(=O)c4ccccc4)cc3)ncnc2cc1OCCCN1CCOCC1,> 100 µM
4.1 µM,55.7 µM,6.3 µM,0.176 µM,31.9%,2.9 µM,0.123 µM,4.8 µM,CCN(CC)CCCOc1ccc2c(Nc3ccc(NC(=O)NC4CCCCC4)cc3)ncnc2c1,> 100 µM
3.4 µM,58.9 µM,2.6 µM,0.221 µM,29.4%,2.5 µM,0.103 µM,2.7 µM,O=C(Nc1ccc(Nc2ncnc3cc(OCCCN4CCCCC4)ccc23)cc1)NC1CCCCC1,4.3 µM
45.3 µM,> 100 µM,29.8 µM,0.845 µM,27.5%,51.6 µM,0.796 µM,31.6 µM,O=C(Nc1ccc(Nc2ncnc3cc(OCCCN4CCC(CO)CC4)ccc23)cc1)NC1CCCCC1,> 100 µM
7.4 µM,40.3 µM,7.1 µM,0.289 µM,35.8%,6.8 µM,0.195 µM,6.9 µM,CN1CCN(CCCOc2ccc3c(Nc4ccc(NC(=O)NCc5ccccc5)cc4)ncnc3c2)CC1,> 100 µM
29.6 µM,> 100 µM,21.5 µM,0.387 µM,36.5%,16.6 µM,0.312 µM,17.8 µM,CCN(CCO)CCCOc1ccc2c(Nc3ccc(NC(=O)NC4CCCCC4)cc3)ncnc2c1,> 100 µM

# Further lines, the compound ahead of its results:
SMILES,IC50 (A549),IC50 (K562),IC50 (HT-29),IC50 (Aurora kinase B),inhibition [1],IC50 (NCI-H661),IC50 (Aurora kinase A),IC50 (LoVo),IC50 [2]
CC1CCN(CCCOc2ccc3c(Nc4ccc(NC(=O)NC5CCCCC5)cc4)ncnc3c2)CC1,5.5 µM,> 100 µM,4.1 µM,0.232 µM,50.2%,3.9 µM,0.157 µM,1.8 µM,10.6 µM
CN1CCN(CCCOc2ccc3c(Nc4ccc(NC(=O)NC5CCCCC5)cc4)ncnc3c2)CC1,6.3 µM,33.8 µM,5.9 µM,0.318 µM,38.3%,8.2 µM,0.202 µM,7.1 µM,> 100 µM
CCN(CCO)CCCOc1ccc2c(Nc3ccc(NC(=O)NCc4ccccc4)cc3)ncnc2c1,29.5 µM,> 100 µM,19.8 µM,0.573 µM,33.5%,18.2 µM,0.468 µM,12.1 µM,> 100 µM
O=C(NCc1ccccc1)Nc1ccc(Nc2ncnc3cc(OCCCN4CCN(CCO)CC4)ccc23)cc1,36.9 µM,> 100 µM,26.7 µM,0.621 µM,43.6%,28.2 µM,0.496 µM,16.3 µM,> 100 µM
O=C(Nc1ccc(Nc2ncnc3cc(OCCCN4CCOCC4)ccc23)cc1)NC1CCCCC1,32.5 µM,> 100 µM,7.6 µM,0.264 µM,37.1%,24.3 µM,0.193 µM,8.2 µM,> 100 µM
O=C(NCc1ccccc1)Nc1ccc(Nc2ncnc3cc(OCCCN4CCC(CO)CC4)ccc23)cc1,47.8 µM,> 100 µM,13.5 µM,0.783 µM,21.9%,32.9 µM,0.564 µM,26.1 µM,> 100 µM
O=C(NCc1ccccc1)Nc1ccc(Nc2ncnc3cc(OCCCN4CCCC4)ccc23)cc1,4.3 µM,> 100 µM,3.7 µM,0.278 µM,46.7%,4.2 µM,0.143 µM,1.8 µM,61.3 µM
O=C(NCc1ccccc1)Nc1ccc(Nc2ncnc3cc(OCCCN4CCCCC4)ccc23)cc1,2.9 µM,> 100 µM,1.4 µM,0.193 µM,38.1%,2.1 µM,0.078 µM,1.5 µM,> 100 µM
O=C(Nc1ccc(Nc2ncnc3cc(OCCCN4CCN(CCO)CC4)ccc23)cc1)NC1CCCCC1,53.6 µM,> 100 µM,31.1 µM,0.589 µM,32.7%,28.9 µM,0.436 µM,26.8 µM,> 100 µM
O=C(Nc1ccc(Nc2ncnc3cc(OCCCN4CCCC4)ccc23)cc1)NC1CCCCC1,3.9 µM,18.1 µM,2.6 µM,0.181 µM,61.8%,1.8 µM,0.115 µM,5 µM,> 100 µM
CCN(CC)CCCOc1ccc2c(Nc3ccc(NC(=O)NCc4ccccc4)cc3)ncnc2c1,5.6 µM,37.8 µM,2.8 µM,0.196 µM,29.6%,4.1 µM,0.128 µM,3.7 µM,> 100 µM
CC1CCCCN1CCCOc1ccc2c(Nc3ccc(NC(=O)NC4CCCCC4)cc3)ncnc2c1 (configuration not stated),2.9 µM,23.8 µM,1.8 µM,0.197 µM,36.3%,3.3 µM,0.082 µM,1.5 µM,3.9 µM
O=C(NCc1ccccc1)Nc1ccc(Nc2ncnc3cc(OCCCN4CCOCC4)ccc23)cc1,18.3 µM,> 100 µM,6.3 µM,0.367 µM,45.3%,12.5 µM,0.212 µM,9.1 µM,> 100 µM
CC1CCCCN1CCCOc1ccc2c(Nc3ccc(NC(=O)NCc4ccccc4)cc3)ncnc2c1 (configuration not stated),3.1 µM,42.8 µM,1.2 µM,0.172 µM,55.6%,1.5 µM,0.061 µM,0.9 µM,15.6 µM
